In ChEMBL document CHEMBL1132971, “New azolidinediones as inhibitors of protein tyrosine phosphatase 1B with antihyperglycemic properties” (J Med Chem, 2000):
Calls of active or inactive are those of the source. The calls are words filed in the database; no cut-off is given here.

Assays:
[1] = molecular target: T1, Tyrosine-protein phosphatase non-receptor type 1 (Rattus norvegicus) (UniProt P20417); assay: IC50 for PTPase activity, recombinant r-PTP1B as the enzyme .
T1 sequence (whole entry): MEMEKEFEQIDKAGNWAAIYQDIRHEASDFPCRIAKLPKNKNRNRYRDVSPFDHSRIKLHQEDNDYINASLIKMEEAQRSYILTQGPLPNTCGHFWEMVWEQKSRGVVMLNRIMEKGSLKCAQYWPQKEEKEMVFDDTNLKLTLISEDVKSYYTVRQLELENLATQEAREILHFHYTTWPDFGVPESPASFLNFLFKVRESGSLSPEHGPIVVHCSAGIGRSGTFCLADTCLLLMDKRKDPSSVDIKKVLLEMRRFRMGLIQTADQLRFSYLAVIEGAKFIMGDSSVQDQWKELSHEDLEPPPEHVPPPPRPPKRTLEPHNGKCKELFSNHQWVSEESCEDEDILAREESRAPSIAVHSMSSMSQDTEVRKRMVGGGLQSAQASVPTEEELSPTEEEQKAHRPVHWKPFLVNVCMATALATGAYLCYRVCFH

[2] = system: Mus musculus; assay: Evaluated in vivo for their ability to decrease plasma glucose levels in diabetic C57BL/KsJ db/db mouse at a dose 100 mg/kg/day.; format: functional
Outline: (§1)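 Diabetic db/db or ob/ob mice dosed orally once daily for 4 days. Plasma glucose and insulin reported as percent change from a vehicle-treated group. 4-6 mice per group. Significance set at p < 0.05 or p < 0.01 versus vehicle; NS means generally less than -15% change.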

[3] = system: Mus musculus; assay: Evaluated in vivo for their ability to decrease plasma glucose levels in diabetic C57BL/KsJ ob/ob mouse at a dose 100 mg/kg/day.([…]); format: functional
Outline: as §1

[4] = system: Mus musculus; assay: Evaluated for their ability to decrease plasma insulin levels in mouse at a dose 100 mg/kg/day.([…]); format: functional
Outline: as §1

[5] = molecular target: T1, Tyrosine-protein phosphatase non-receptor type 1 (Rattus norvegicus); assay: Inhibition of PTPase (PTP1B) activity in rat hepatic membrane at 50 uM concentration, using pNPP as the substrate; format: cell membranes; conditions: Liver
Outline: (§2)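 Liver membranes from male Sprague-Dawley rats (100-150 g), about 30 µg protein per well. Preincubated 10 min at 37 °C with compound in 1.25% DMSO in 50 mM HEPES pH 7.4. Then 6.33 mM pNPP for 30 min at 37 °C, stopped with NaOH. p-Nitrophenol read at 410 nm. Run in triplicate. Reported as percent of untreated control.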

[6] = molecular target: T1, Tyrosine-protein phosphatase non-receptor type 1 (Rattus norvegicus); assay: Inhibition of PTPase activity using recombinant Protein-tyrosine phosphatase 1B as the enzyme and IR-triphosphopeptide as substrate at 50 uM
Outline: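 Recombinant rat PTP1B (human 321-aa form assayed the same way), activity about 1000-2000 nmol/min/mg, preincubated with compound for 10 min at 37 °C in HEPES pH 7.4. The reaction is started with 50 µM triphosphorylated insulin receptor 1142-1153 dodecapeptide and run 30 min at 37 °C. Released phosphate read by malachite green-molybdate at 650 nm, in quadruplicate. Result is percent inhibition versus control.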

[7] = system: Mus musculus; assay: Evaluated for their ability to decrease plasma insulin levels in mouse at a dose 100 mg/kg/day; **p indicates <0.01; format: functional
Outline: (§3)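 Mice dosed orally once daily for 4 days; plasma glucose and insulin measured and expressed as percent change versus a vehicle-treated group (mean ± SE, 4-6 mice/group). NS is generally less than -15% change. Significance is versus vehicle-treated mice.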

[8] = molecular target: T2, Tyrosine-protein phosphatase non-receptor type 1 (Homo sapiens) (UniProt P18031); assay: % inhibition of PTPase activity, recombinant human Protein-tyrosine phosphatase 1B as the enzyme at a concentration 50 uM
T2 sequence (whole entry): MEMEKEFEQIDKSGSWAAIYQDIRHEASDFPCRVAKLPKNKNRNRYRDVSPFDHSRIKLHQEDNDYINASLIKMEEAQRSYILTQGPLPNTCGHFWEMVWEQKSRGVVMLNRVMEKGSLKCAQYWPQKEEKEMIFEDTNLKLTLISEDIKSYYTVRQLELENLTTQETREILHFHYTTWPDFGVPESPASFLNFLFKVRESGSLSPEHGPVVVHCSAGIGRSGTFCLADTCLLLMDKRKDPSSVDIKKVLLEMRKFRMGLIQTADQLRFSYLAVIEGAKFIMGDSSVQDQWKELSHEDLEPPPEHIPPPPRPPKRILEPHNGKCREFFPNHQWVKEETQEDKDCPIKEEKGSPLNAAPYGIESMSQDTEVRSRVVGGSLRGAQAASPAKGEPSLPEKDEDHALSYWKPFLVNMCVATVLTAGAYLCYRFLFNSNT
Outline: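 Human recombinant PTP1B (321 aa form) dephosphorylating IR-triphosphopeptide (pY1146/1150/1151), 50 µM final. Run as for the rat enzyme: 10 min preincubation with compound at 37 °C, pH 7.4, then 30 min reaction at 37 °C. Phosphate read by malachite green-ammonium molybdate at 650 nm. Quadruplicates. IC50 by four-parameter logistic regression.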

[9] = molecular target: T1, Tyrosine-protein phosphatase non-receptor type 1 (Rattus norvegicus); assay: Inhibition of Protein-tyrosine phosphatase 1B activity in rat hepatic membrane at a concentration of 50 uM using pNPP as the substrate; format: cell membranes; conditions: Liver
Outline: as §2

[10] = system: Mus musculus; assay: Evaluated in vivo for their ability to decrease plasma glucose levels in diabetic C57BL/KsJ ob/ob mouse at a dose 100 mg/kg/day; **p indicates <0.01; format: functional
Outline: as §3

[11] = system: Mus musculus; assay: Evaluated in vivo for their ability to decrease plasma glucose levels in diabetic C57BL/KsJ db/db mouse at a dose 100 mg/kg/day. *p indicates <0.05; format: functional
Outline: as §3

[12] = system: Mus musculus; assay: Evaluated in vivo for their ability to decrease plasma glucose levels in diabetic C57BL/KsJ db/db mouse at a dose 100 mg/kg/day; format: functional
Outline: as §1

[13] = molecular target: T3, Tyrosine-protein phosphatase non-receptor type 1 (Mus musculus) (UniProt P35821); assay: In vivo ability to decrease plasma glucose levels in diabetic C57BL/KsJ ob/ob mouse at a dose 100 mg/kg/day; format: functional, organism-based
T3 sequence (whole entry): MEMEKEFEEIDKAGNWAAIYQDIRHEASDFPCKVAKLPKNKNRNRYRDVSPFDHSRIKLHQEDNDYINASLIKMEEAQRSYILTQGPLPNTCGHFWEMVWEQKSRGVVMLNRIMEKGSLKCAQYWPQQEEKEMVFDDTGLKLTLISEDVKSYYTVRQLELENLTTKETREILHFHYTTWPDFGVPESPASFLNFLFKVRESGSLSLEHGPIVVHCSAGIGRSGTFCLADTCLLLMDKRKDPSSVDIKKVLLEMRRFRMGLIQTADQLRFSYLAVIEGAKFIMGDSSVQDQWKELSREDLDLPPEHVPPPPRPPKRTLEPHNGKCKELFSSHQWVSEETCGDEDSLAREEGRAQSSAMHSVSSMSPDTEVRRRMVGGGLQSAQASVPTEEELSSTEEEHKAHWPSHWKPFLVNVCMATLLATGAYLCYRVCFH
Outline: as §1

[14] = molecular target: T3, Tyrosine-protein phosphatase non-receptor type 1 (Mus musculus); assay: Ability to decrease plasma insulin levels in mouse at a dose 100 mg/kg/day; format: functional, organism-based
Outline: as §1

[15] = molecular target: T4, Tyrosine-protein phosphatase non-receptor type 1 (Rattus norvegicus, UniProt P20417); assay: Inhibition of PTPase activity using recombinant r-PTP1B and IR-triphosphopeptide as substrate; ND is no data.
T4 sequence (P20417 whole entry): T1 sequence (whole entry)
Outline: (§4)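 Rat recombinant PTP1B in 33 mM TRIS-HCl, 2 mM EDTA, 50 mM β-mercaptoethanol, pH 7.4 (about 1000-2000 nmol/min/mg). Preincubated 10 min at 37 °C with or without compound in HEPES buffer pH 7.4. Released phosphate read by malachite green-ammonium molybdate at 650 nm against a phosphate standard. Quadruplicates. IC50 by four-parameter logistic fit.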

[16] = system: Mus musculus; assay: Evaluated in vivo for their ability to decrease plasma glucose levels in diabetic C57BL/KsJ db/db mouse at a dose 100 mg/kg/day.([…]); format: functional
Outline: as §1

[17] = molecular target: T1, Tyrosine-protein phosphatase non-receptor type 1 (Rattus norvegicus); assay: Inhibition of PTPase activity in rat hepatic membrane at a concentration of 250 uM using pNPP as the substrate; format: cell membranes; conditions: Liver
Outline: as §2

[18] = system: Mus musculus; assay: Evaluated for their ability to decrease plasma insulin levels in mouse at a dose 50 mg/kg/day. **p indicates <0.01; format: functional
Outline: as §1

[19] = system: Mus musculus; assay: Evaluated in vivo for their ability to decrease plasma glucose levels in diabetic C57BL/KsJ ob/ob mouse at a dose 50 mg/kg/day.; format: functional, organism-based
Outline: as §1

[20] = molecular target: T4, Tyrosine-protein phosphatase non-receptor type 1; assay: Inhibition of PTPase activity using recombinant Protein-tyrosine phosphatase 1B as the enzyme and IR-triphosphopeptide as substrate
[21] = molecular target: T4, Tyrosine-protein phosphatase non-receptor type 1; assay: Inhibition of PTPase activity using recombinant r-PTP1B as the enzyme and IR-triphosphopeptide as substrate
Outline: as §4

[22] = system: Mus musculus; assay: Evaluated in vivo for their ability to decrease plasma glucose levels in diabetic C57BL/KsJ ob/ob mouse at a dose 70 mg/kg/day; NS is not significant; format: functional, organism-based
Outline: as §1

[23] = system: Mus musculus; assay: Evaluated for their ability to decrease plasma insulin levels in mouse at a dose 70 mg/kg/day; NS is not significant; format: functional, organism-based
Outline: as §1

[24] = system: Mus musculus; assay: Evaluated in vivo for their ability to decrease plasma glucose levels in diabetic C57BL/KsJ db/db mouse at a dose 100 mg/kg/day; NS is not significant; format: functional, organism-based
Outline: as §1

Compound: C/C(=C\CC1SC(=O)NC1=O)c1cccc(OCc2nc(-c3ccc(OC(F)(F)F)cc3)oc2C)c1 (stereo unspecified)
- IC50 [1]: 1.5 µM
- Decrease [2]: 18%
- Decrease [3]: 44%
- Decrease [4]: 63%
- inhibition [5]: 46%

Compound: CCC/C(=C\Cn1oc(=O)[nH]c1=O)c1cccc(OCc2nc(-c3ccc(C(F)(F)F)cc3)oc2C)c1
- inhibition [6]: 2%
- Decrease [7]: 82%
- inhibition [8]: 1.9%
- inhibition [9]: 58%
- Decrease [10]: 58%
- Decrease [11]: 59%

Compound: Cc1oc(-c2ccc(OC(F)(F)F)cc2)nc1COc1cccc(C(C)CCn2oc(=O)[nH]c2=O)c1 (stereo unspecified)
- Decrease [12]: 41%
- Decrease [13]: Not significant
- Decrease [14]: Not significant
- IC50 [15]: Not significant
- inhibition [5]: 47%

Compound: Cc1c(C)c2c(c(C)c1O)CCC(C)(COc1ccc(CC3SC(=O)NC3=O)cc1)O2 (stereo unspecified) [TROGLITAZONE]
- Decrease [16]: 34%
- inhibition [17]: 29%

Compound: Cc1oc(-c2ccc(C(F)(F)F)cc2)nc1COc1cccc(/C=C/C(C)n2oc(=O)[nH]c2=O)c1 (stereo unspecified)
- Decrease [18]: 83%
- inhibition [5]: 49%
- Decrease [19]: inactive
- Decrease [11]: 41%

Compound: CCCC/C(=C\Cn1oc(=O)[nH]c1=O)c1cccc(OCc2cc(Cl)cc(Cl)c2)c1
- IC50 [20]: 1800 nM
- inhibition [9]: 61%
- IC50 [21]: 800 nM
- inhibition [5]: 57%

Compound: C/C(=C\C=C\Cn1oc(=O)[nH]c1=O)c1cccc(OCc2nc(-c3ccccc3)oc2C)c1
- inhibition [6]: 1.4%
- inhibition [9]: 57%
- Decrease [22]: inactive
- Decrease [23]: inactive
- Decrease [24]: inactive
